Experimental data from different studies.
Compare with care: the assays were run in different laboratories.
Effect on: enzyme activity
Mode: inhibitor
CDK2 with cyclin A: Cyclin-dependent kinase 2, with cyclin A (CDK2, Homo sapiens, UniProt P24941)
CDK2 with cyclin E: Cyclin-dependent kinase 2, with cyclin E (CDK2, Homo sapiens, UniProt P24941)

SMILES | target | assay | conditions | remaining activity
CC(C)(C)c1nc2c(s1)c1nc(N)ncc1c1ccc(NS(=O)(=O)c3c(F)cccc3F)c(F)c12 | Cyclin-dependent kinase 2, with cyclin E1 (CDK2, Homo sapiens, UniProt P24941) | radiometric | 1 µM | 93%
O=C(Nc1cnn(-c2csc(C(=O)NC3COC3)c2)c1)Nc1ccccc1Cl | Cyclin-dependent kinase 2, with cyclin E2 (CDK2, Homo sapiens, UniProt P24941) |  | 5 µM | 107%
Nc1nc(Nc2ccccc2)sc1C(=O)c1c(F)cccc1F | CDK2 with cyclin A |  | 10 µM | 2%
Oc1cccc(-c2nc(N3CCOCC3)c3oc4ncccc4c3n2)c1 | CDK2 with cyclin A |  | 10 µM | 94%
Cc1sc(C(=O)NC2COC2)cc1-n1cc(NC(=O)Nc2c(F)cccc2Cl)cn1 | CDK2 with cyclin A |  | 10 µM | 98.3%
COc1cc(Cl)c(C(=O)N[C@@H](CN[C@H]2CC[C@@H](N)CC2)Cc2ccc(C#N)cc2)cc1-c1ccc(CN[C@H](C)c2ccc(C)cc2)o1 | CDK2 with cyclin A |  | 1 µM | 96%
CC(C)(O)[C@H]1CC[C@H](Nc2ccc3ncc(-c4cccc(C(F)(F)F)c4)n3n2)CC1 | CDK2 with cyclin E |  | 1 µM | 91.1%
Cc1cnc(NC2CCOCC2)nc1-n1cnc(C(=O)NC(CN)c2cc(F)cc(Cl)c2)c1 (stereo not drawn) | CDK2 with cyclin A | radiometric | 1 µM | 3%
O=C(Nc1cnn(-c2csc(C(=O)NC3COC3)c2)c1)Nc1c(F)cccc1Cl | CDK2 with cyclin E |  | 5 µM | 94.6%
COc1cc(Nc2cnc(C#N)c(O[C@H](C)CN(C)C)n2)ncc1-c1cnn(C)c1 | CDK2 with cyclin A | radiometric | 10 µM | 91%
Cc1ccc(Nc2nccc(N(C)c3ccc4c(C)n(C)nc4c3)n2)cc1S(N)(=O)=O | CDK2 with cyclin E |  | 0.5 µM | 96.4%
CC(C)(C)c1nc(-c2cccc(NS(=O)(=O)c3c(F)cccc3F)c2F)c(-c2ccnc(N)n2)s1 | Cyclin-dependent kinase 2, with cyclin A2 (CDK2, Homo sapiens, UniProt P24941) | radiometric | 1 µM | 72%
